# Laboratory results taken from ChEMBL document CHEMBL1148407, “Macrocyclic polyamines deplete cellular ATP levels and inhibit cell growth in human prostate cancer cells” (2004).
# Tests used:
# DuPro [1] = assay: Macrocycle level in DuPro cells in 3 days after treatment with 1 uM concentration of the compound; Macrocycle level measured in per 10 lakh cells; type: functional, Homo sapiens
# How it was run: (§1)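 Log-phase DuPro cells grown in RPMI 1640 with 10% fetal calf serum were exposed to macrocycle at 0.5–4 μM for 3 or 5 days, harvested with trypsin/EDTA and counted. About 1×10^6 cells were washed in cold PBS, extracted in 2% perchloric acid and sonicated. Supernatant was dansylated (modified for ring NH) and analysed by C-18 HPLC with fluorescence detection. Untreated controls were run per experiment.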
# DuPro [2] = assay: Macrocycle level in DuPro cells in 5 days after treatment with 1 uM concentration of the compound; Macrocycle level measured in per 10 lakh cells; type: functional, Homo sapiens; how it was run: as §1
# DuPro [3] = assay: Macrocycle level in DuPro cells in 3 days after treatment with 2 uM concentration of the compound; Macrocycle level measured in per 10 lakh cells; type: functional, Homo sapiens; how it was run: as §1
# DuPro [4] = assay: Macrocycle level in DuPro cells in 5 days after treatment with 2 uM concentration of the compound; Macrocycle level measured in per 10 lakh cells; type: functional, Homo sapiens; how it was run: as §1
# DuPro [5] = assay: Macrocycle level in DuPro cells at 3 days after treatment with 1 uM concentration of the compound; Macrocycle level measured in per 10 lakh cells; type: functional, Homo sapiens; how it was run: as §1
# DuPro [6] = assay: Spermidine level in DuPro cells in 5 days after treatment with 1 uM concentration of the compound; Spd level measured in per 10 lakh cells; type: functional, Homo sapiens; how it was run: as §1
# DuPro [7] = assay: Putrescine level in DuPro cells at 3 days after treatment with 2 uM concentration of the compound; Put level measured in per 10 lakh cells; type: functional, Homo sapiens; how it was run: as §1
# DuPro [8] = assay: Spermidine level in DuPro cells at 5 days after treatment with 2 uM concentration of the compound; Spd level measured in per 10 lakh cells; type: functional, Homo sapiens; how it was run: as §1
# DuPro [9] = assay: Macrocycle level in DuPro cells at 3 days after treatment with 2 uM concentration of the compound; Macrocycle level measured in per 10 lakh cells; type: functional, Homo sapiens; how it was run: as §1
# DuPro [10] = assay: Macrocycle level in DuPro cells at 5 days after treatment with 2 uM concentration of the compound; Macrocycle level measured in per 10 lakh cells; type: functional, Homo sapiens; how it was run: as §1
# DuPro [11] = assay: Spermine level in DuPro cells in3 days after treatment with 1 uM concentration of the compound; Sm level measured in per 10 lakh cells; type: functional, Homo sapiens; how it was run: as §1
# DuPro [12] = assay: Putrescine level in DuPro cells at 5 days after treatment with 2 uM concentration of the compound; Put level measured in per 10 lakh cells; type: functional, Homo sapiens; how it was run: as §1
# DuPro [13] = assay: Spermidine level in DuPro cells in 3 days after treatment with 1 uM concentration of the compound; Spd level measured in per 10 lakh cells; type: functional, Homo sapiens; how it was run: as §1
# DuPro [14] = assay: Macrocycle level in DuPro cells at 5 days after treatment with 1 uM concentration of the compound; Macrocycle level measured in per 10 lakh cells; type: functional, Homo sapiens; how it was run: as §1
# DuPro [15] = assay: Spermine level in DuPro cells at 3 days after treatment with 2 uM concentration of the compound; Sm level measured in per 10 lakh cells; type: functional, Homo sapiens; how it was run: as §1
# DuPro [16] = assay: Spermine level in DuPro cells in 5 days after treatment with 1 uM concentration of the compound; Sm level measured in per 10 lakh cells; type: functional, Homo sapiens; how it was run: as §1
# DuPro [17] = assay: Putrescine level in DuPro cells in 3 days after treatment with 1 uM concentration of the compound; Put level measured in per 10 lakh cells; type: functional, Homo sapiens; how it was run: as §1
# DuPro [18] = assay: Spermine level in DuPro cells at 5 days after treatment with 2 uM concentration of the compound; Sm level measured in per 10 lakh cells; type: functional, Homo sapiens; how it was run: as §1
# DuPro [19] = assay: Spermidine level in DuPro cells at 3 days after treatment with 2 uM concentration of the compound; Spd level measured in per 10 lakh cells; type: functional, Homo sapiens; how it was run: as §1
# DuPro [20] = assay: Macrocycle level in DuPro cells in 5 days after treatment with 0.5 uM concentration of the compound; Macrocycle level measured in per 10 lakh cells; type: functional, Homo sapiens; how it was run: as §1
# DuPro [21] = assay: Spermine level in DuPro cells in 3 days after treatment with 0.5 uM concentration of the compound; Sm level measured in per 10 lakh cells; type: functional, Homo sapiens; how it was run: as §1
# DuPro [22] = assay: Macrocycle level in DuPro cells in 3 days after treatment with 0.5 uM concentration of the compound; Macrocycle level measured in per 10 lakh cells; type: functional, Homo sapiens; how it was run: as §1
# PC-3 = assay: Inhibitory effect against growth of PC-3 human prostate cancer cell line; type: functional; conditions: read-out: ID50 (the source's name)
# How it was run: (§2)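 MTT growth assay. Trypsinized cells, 500 per well, seeded and incubated overnight at 37 °C in humidified 95% air/5% CO2. Serial macrocycle dilutions added, each concentration in quadruplicate, buffer controls in the outer columns, 6 days (144 h) of exposure. MTT 5 mg/mL added for 4 h, then overnight lysis in SDS/DMF/acetic acid buffer pH 4.8. Absorbance at 570 nm; ID50 derived.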
# DuPro [23] = assay: Spermidine level in DuPro cells in 5 days after treatment with 0.5 uM concentration of the compound; Spd level measured in per 10 lakh cells; type: functional, Homo sapiens; how it was run: as §1
# DuPro [24] = assay: Macrocycle level in DuPro cells in 5 days after treatment with 4 uM concentration of the compound; Macrocycle level measured in per 10 lakh cells; type: functional, Homo sapiens; how it was run: as §1
# DuPro [25] = assay: Macrocycle level in DuPro cells in 3 days after treatment with 4 uM concentration of the compound; Macrocycle level measured in per 10 lakh cells; type: functional, Homo sapiens; how it was run: as §1
# DuPro [26] = assay: Inhibitory effect against growth of DuPro human prostate cancer cell line; type: functional; conditions: read-out: ID50 (the source's name); how it was run: as §2
smiles,measurement,setting,value
CCCCCCCCCCCCCC1CC(=O)NCCCNCCCCNCCCN1.Cl.Cl.Cl (stereo unspecified),Polyamine level,DuPro [1],2.79 nM
same,Polyamine level,DuPro [2],17.2 nM
same,Polyamine level,DuPro [3],25.07 nM
same,Polyamine level,DuPro [4],21.47 nM
CCCCCCCCCCCCCC1CC(=O)NCCCNCCCNCCCNCCCN1.Cl.Cl.Cl.Cl (stereo unspecified),Polyamine level,DuPro [5],10.09 nM
same,Polyamine level,DuPro [6],0.014 nM
same,Polyamine level,DuPro [7],0.02 nM
same,Polyamine level,DuPro [8],0.018 nM
same,Polyamine level,DuPro [9],5.99 nM
same,Polyamine level,DuPro [10],49.31 nM
same,Polyamine level,DuPro [11],0.088 nM
same,Polyamine level,DuPro [12],0.011 nM
same,Polyamine level,DuPro [13],0.029 nM
same,Polyamine level,DuPro [14],46.77 nM
same,Polyamine level,DuPro [15],0.094 nM
same,Polyamine level,DuPro [16],0.043 nM
same,Polyamine level,DuPro [17],4 pM
same,Polyamine level,DuPro [18],0.053 nM
same,Polyamine level,DuPro [19],0.027 nM
CCCCCCCCCCCCCC1CC(=O)NCCCNCCCNCCCN1.Cl.Cl.Cl (stereo unspecified),Polyamine level,DuPro [20],35.91 nM
same,Polyamine level,DuPro [21],3 pM
same,Polyamine level,DuPro [22],47.57 nM
same,Polyamine level,DuPro [3],49.07 nM
same,Polyamine level,DuPro [4],42.34 nM
CCCCCCCCCCCCCC1CC(=O)NCCCNCCCCCNCCCN1.Cl.Cl.Cl (stereo unspecified),Polyamine level,DuPro [20],26.84 nM
same,IC50,PC-3,1.14 µM
same,Polyamine level,DuPro [23],5 pM
same,Polyamine level,DuPro [22],26.96 nM
same,Polyamine level,DuPro [3],17.2 nM
same,Polyamine level,DuPro [4],10.24 nM
CCCCCCCCCCCCCC1CC(=O)NCCCNCCCCN1.Cl.Cl (stereo unspecified),IC50,PC-3,1.7 µM
same,Polyamine level,DuPro [1],17 nM
same,Polyamine level,DuPro [24],32 nM
same,Polyamine level,DuPro [25],22.1 nM
same,Polyamine level,DuPro [2],24 nM
same,IC50,DuPro [26],1.8 µM
